Columns and labels:
h5-HT2b and m5-HT2b = assay: Gq activation and β-arrestin-1 recruitment, statements covering both species; format: cell-based, human and mouse; conditions: absence of an activator
Outline: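 Human and mouse 5-HT2b receptors were tested in cells. Serotonin-driven Gq activation and β-arrestin-1 recruitment were read across increasing test compound concentrations. The same read-outs were taken with vehicle and no activator to capture basal (inverse agonist) activity. Data are mean ± SEM of three to four independent experiments, each in duplicate or triplicate. EC50 and Emax were derived.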

[1] = test system: neurology patients / AD patients; conditions: ref 1-8 of Supporting Data; cited from earlier work
human 5-HT2b receptor = human 5-HT2b receptor (Homo sapiens, UniProt P41595); assay: 5-HT2bR competitive radioligand binding, [125I]
Chain of human 5-HT2b receptor (P41595 whole entry): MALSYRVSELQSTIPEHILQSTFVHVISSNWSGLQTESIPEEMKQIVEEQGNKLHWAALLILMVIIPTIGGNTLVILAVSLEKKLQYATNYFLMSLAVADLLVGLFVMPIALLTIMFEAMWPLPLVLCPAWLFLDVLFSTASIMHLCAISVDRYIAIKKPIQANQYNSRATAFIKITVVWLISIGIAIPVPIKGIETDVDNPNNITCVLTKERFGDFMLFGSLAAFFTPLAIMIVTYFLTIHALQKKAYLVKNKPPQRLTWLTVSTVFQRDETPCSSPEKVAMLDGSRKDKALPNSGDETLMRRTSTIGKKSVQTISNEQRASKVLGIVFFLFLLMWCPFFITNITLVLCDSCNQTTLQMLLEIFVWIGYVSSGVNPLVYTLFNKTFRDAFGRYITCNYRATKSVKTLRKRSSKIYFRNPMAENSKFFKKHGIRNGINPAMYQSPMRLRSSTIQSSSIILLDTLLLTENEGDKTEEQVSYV

| Structure (SMILES) | Basal (constitutive) 5-HT2bR activity (h5-HT2b and m5-HT2b) | Risk for cardiotoxicity, drowsiness, or weight gain [1] | IC50 (human 5-HT2b receptor) |
| --- | --- | --- | --- |
| Cc1nc2n(c(=O)c1CCN1CCC(c3noc4cc(F)ccc34)CC1)CCCC2 [risperidone] | inhibited basal 5‐HT2bR | – | – |
| Cc1cc(-c2ccccc2)nnc1NCCN1CCOCC1 [minaprine] | – | low risk | 0.863 ± 0.008 µM |
